Data from ChEMBL document CHEMBL3045743, “Synthesis and herbicidal activity of isoindoline-1,3-dione substituted benzoxazinone derivatives containing a carboxylic ester group” (J Agric Food Chem, 2009).

Experiments:
Assay type in all cases: functional
Abutilon theophrasti [1] = test: Pre-emergence herbicidal activity against Abutilon theophrasti (velvetleaf) assessed as growth inhibition at 75 g.a.i./ha applied 24 hr after seeds were sown measured after 15 days; settings: read-out: GI
In short: (§1)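 Weeds sown 5 mm deep in pots of greenhouse clay soil (pH 6.5, 37.5% clay, CEC 12.9 cmol/kg) and grown at 22-25 °C. Water-diluted formulation was applied pre-emergence 24 h after sowing. Untreated and DMF solvent controls were included. Growth inhibition was visually rated in % against untreated controls after 15 days, as the mean of triplicates.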

Amaranthus [2] = test: Pre-emergence herbicidal activity against Amaranthus ascendens assessed as growth inhibition at 75 g.a.i./ha applied 24 hr after seeds were sown measured after 15 days; settings: read-out: GI; in short: as §1
Setaria viridis [3] = test: Post-emergence herbicidal activity against Setaria viridis (green foxtail) assessed as growth inhibition at 75 g.a.i./ha applied at one-leaf stage measured after 15 days; settings: 360 h, read-out: GI
In short: (§2)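 Pot-grown weeds sown 5 mm deep in greenhouse clay soil (pH 6.5, 1.7% organic matter, CEC 12.9 cmol/kg) at 22-25 °C. Stock diluted with water and sprayed post-emergence: dicots at 2-leaf stage, monocots at 1-leaf stage. Untreated and DMF solvent controls were included. % growth inhibition was scored visually versus untreated controls after 15 days. Triplicates averaged.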

Digitaria sanguinalis [4] = test: Post-emergence herbicidal activity against Digitaria sanguinalis (hairy crabgrass) assessed as growth inhibition at 75 g.a.i./ha applied at one-leaf stage measured after 15 days; settings: 360 h, read-out: GI; in short: as §2
Chenopodium album [5] = test: Pre-emergence herbicidal activity against Chenopodium album assessed as growth inhibition at 75 g.a.i./ha applied 24 hr after seeds were sown measured after 15 days; settings: read-out: GI; in short: as §1
Abutilon theophrasti [6] = test: Post-emergence herbicidal activity against Abutilon theophrasti (velvetleaf) assessed as growth inhibition at 75 g.a.i./ha applied at two-leaf stage measured after 15 days; settings: 360 h, read-out: GI; in short: as §2
Echinochloa crus-galli [7] = test: Post-emergence herbicidal activity against Echinochloa crus-galli (barnyard grass) assessed as growth inhibition at 75 g.a.i./ha applied at one-leaf stage measured after 15 days; settings: 360 h, read-out: GI; in short: as §2
Amaranthus [8] = test: Post-emergence herbicidal activity against Amaranthus ascendens assessed as growth inhibition at 75 g.a.i./ha applied at two-leaf stage measured after 15 days; settings: 360 h, read-out: GI; in short: as §2
Echinochloa crus-galli [9] = test: Pre-emergence herbicidal activity against Echinochloa crus-galli (barnyard grass) assessed as growth inhibition at 75 g.a.i./ha applied 24 hr after seeds were sown measured after 15 days; settings: read-out: GI; in short: as §1
Digitaria sanguinalis [10] = test: Pre-emergence herbicidal activity against Digitaria sanguinalis (hairy crabgrass) assessed as growth inhibition at 75 g.a.i./ha applied 24 hr after seeds were sown measured after 15 days; settings: read-out: GI; in short: as §1
Setaria viridis [11] = test: Pre-emergence herbicidal activity against Setaria viridis (green foxtail) assessed as growth inhibition at 75 g.a.i./ha applied 24 hr after seeds were sown measured after 15 days; settings: read-out: GI
In short: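 Preliminary pre-emergence screen at a single rate of 75 g a.i./ha. Stock diluted with water and sprayed on greenhouse pots 24 h after seeds were sown 5 mm deep in clay soil (pH 6.5, 1.7% organic matter); grown at 22-25 °C. Untreated and DMF solvent controls included; triplicate. Visual % growth inhibition vs untreated after 15 days, averaged and banded (>80% top band).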

Chenopodium album [12] = test: Post-emergence herbicidal activity against Chenopodium album assessed as growth inhibition at 75 g.a.i./ha applied at two-leaf stage measured after 15 days; settings: 360 h, read-out: GI; in short: as §2

Structure (SMILES) | inhibition of growth at 75 g/ha (Abutilon theophrasti [1]) [%] | inhibition of growth at 75 g/ha (Amaranthus [2]) [%] | inhibition of growth at 75 g/ha (Setaria viridis [3]) [%] | inhibition of growth at 75 g/ha (Digitaria sanguinalis [4]) [%] | inhibition of growth at 75 g/ha (Chenopodium album [5]) [%] | inhibition of growth at 75 g/ha (Abutilon theophrasti [6]) [%] | inhibition of growth at 75 g/ha (Echinochloa crus-galli [7]) [%] | inhibition of growth at 75 g/ha (Amaranthus [8]) [%] | inhibition of growth at 75 g/ha (Echinochloa crus-galli [9]) [%] | inhibition of growth at 75 g/ha (Digitaria sanguinalis [10]) [%] | inhibition of growth at 75 g/ha (Setaria viridis [11]) [%] | inhibition of growth at 75 g/ha (Chenopodium album [12]) [%]
CCOC(=O)C(CC)N1C(=O)COc2cc(F)c(N3C(=O)C4=C(CCCC4)C3=O)cc21 (stereo unspecified) | > 80 | 50 | 50 | 50 | 50 | > 80 | 50 | > 80 | 50 | 50 | 50 | > 80
CCOC(=O)CN1C(=O)C(C)Oc2cc(F)c(N3C(=O)C4=C(CCCC4)C3=O)cc21 (stereo unspecified) | > 80 | > 80 | < 50 | < 50 | > 80 | > 80 | < 50 | > 80 | < 50 | < 50 | < 50 | > 80
CCOC(=O)CN1C(=O)COc2cc(F)c(N3C(=O)c4ccc([N+](=O)[O-])cc4C3=O)cc21 | < 50 | < 50 | < 50 | < 50 | < 50 | 50 | < 50 | 50 | < 50 | < 50 | < 50 | 50
COC(=O)CN1C(=O)COc2cc(F)c(N3C(=O)c4ccccc4C3=O)cc21 | 50 | 50 | < 50 | < 50 | 50 | > 80 | < 50 | > 80 | < 50 | < 50 | < 50 | > 80
CCOC(=O)C(C)(C)N1C(=O)C(C)Oc2cc(F)c(N3C(=O)C4=C(CCCC4)C3=O)cc21 (stereo unspecified) | < 50 | 50 | 50 | 50 | < 50 | > 80 | 50 | > 80 | < 50 | < 50 | < 50 | > 80
CCOC(=O)C(C)N1C(=O)COc2cc(F)c(N3C(=O)c4ccc(C)cc4C3=O)cc21 (stereo unspecified) | < 50 | < 50 | < 50 | < 50 | 50 | > 80 | < 50 | < 50 | < 50 | < 50 | < 50 | < 50
CCC(C(=O)OC)N1C(=O)COc2cc(F)c(N3C(=O)C4=C(CCCC4)C3=O)cc21 (stereo unspecified) | < 50 | < 50 | 50 | 50 | < 50 | > 80 | < 50 | > 80 | < 50 | < 50 | < 50 | > 80
CCOC(=O)CN1C(=O)COc2cc(N3C(=O)c4ccc(C)cc4C3=O)c(F)cc21 | < 50 | < 50 | < 50 | < 50 | < 50 | < 50 | < 50 | < 50 | < 50 | < 50 | < 50 | < 50
